# Assay results reported in paper PMC6221089 (Diabetes, Obesity & Metabolism, 2018).
# No end group written: not given here.
# Key:
# [1] = LEADER trial; cited from earlier work
# [2] = system: counterregulatory responses to hypoglycaemia; settings: cited from earlier work
# [3] = system: people with type 2 diabetes; assay: Vital signs during the hypoglycaemic clamp; assay type: in vivo
# How it was run: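 Heart rate and systolic and diastolic BP recorded at each 30-min target PG level of the stepwise hypoglycaemic clamp. Each value is the mean of two readings, at 0 and 30 min. The clamp was run about 48 h after the 13th weekly s.c. dose, with participants fasted and supine or semi-supine.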
# [4] = system: plasma glucose; assay type: in vivo, people with type 2 diabetes
# How it was run: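 Clamp performed about 48 h after the 13th dose, with four 30-min target PG levels. AUC of glucose infusion rate computed at each level. Fasting PG measured on the morning of the day before the clamp. Recovery defined as PG ≥4.0 mmol/L, timed from termination of the insulin infusion at nadir; spontaneous recovery meant reaching this <40 min.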
# [5] = system: people with type 2 diabetes; assay type: in vivo
# How it was run: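 Stepwise hypoglycaemic clamp about 48 h after the 13th weekly s.c. dose; participants fasted (water allowed), supine or semi-supine, with 30-min target PG plateaux. At each target level, symptoms were scored on the Edinburgh Hypoglycaemia Scale and recognition recorded as a yes/no answer to "Do you feel hypo?".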
# [6] = system: people with type 2 diabetes; assay: Safety assessments; assay type: in vivo
# How it was run: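 Treatment-emergent adverse events counted from baseline to the follow-up visit: those starting on or after the first treatment day and no later than follow-up. Dosing was once-weekly s.c. self-injection for 13 doses per crossover period (0.25, 0.5, then 1.0 mg escalation; placebo volume-matched). Follow-up was in the final week of the second 5-week sampling period.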
# [7] = once-weekly s.c. treatment, 13 doses
compound,measurement,setting,value
liraglutide: GLP‐1 receptor agonist with a similar structure to semaglutide but a different pharmacokinetic profile,Incidence of severe hypoglycaemia compared with placebo,[1],statistically significantly lower
same,Effect on the counterregulatory responses to hypoglycaemia,[2],no effect
"Native GLP‐1: incretin hormone secreted by intestinal L cells in response to food intake (HAEGTFTSDVSSYLEGQAAKEFIAWLVKGR; ends and bridges not checked; UniProt P01275 98-127, looked up)",Effect on the response to hypoglycaemia,[2]; healthy volunteers,no effect
CC[C@H](C)[C@H](NC(=O)[C@H](Cc1ccccc1)NC(=O)[C@H](CCC(=O)O)NC(=O)[C@H](CCCCNC(=O)COCCOCCNC(=O)COCCOCCNC(=O)CC[C@H](NC(=O)CCCCCCCCCCCCCCCCC(=O)O)C(=O)O)NC(=O)[C@H](C)NC(=O)[C@H](C)NC(=O)[C@H](CCC(N)=O)NC(=O)CNC(=O)[C@H](CCC(=O)O)NC(=O)[C@H](CC(C)C)NC(=O)[C@H](Cc1ccc(O)cc1)NC(=O)[C@H](CO)NC(=O)[C@H](CO)NC(=O)[C@@H](NC(=O)[C@H](CC(=O)O)NC(=O)[C@H](CO)NC(=O)[C@@H](NC(=O)[C@H](Cc1ccccc1)NC(=O)[C@@H](NC(=O)CNC(=O)[C@H](CCC(=O)O)NC(=O)C(C)(C)NC(=O)[C@@H](N)Cc1cnc[nH]1)[C@@H](C)O)[C@@H](C)O)C(C)C)C(=O)N[C@@H](C)C(=O)N[C@@H](Cc1c[nH]c2ccccc12)C(=O)N[C@@H](CC(C)C)C(=O)N[C@H](C(=O)N[C@@H](CCCNC(=N)N)C(=O)NCC(=O)N[C@@H](CCCNC(=N)N)C(=O)NCC(=O)O)C(C)C [semaglutide],"Response to hypoglycaemia for heart rate, systolic or diastolic BP vs placebo",[3],no systematic differences
same,Time to reach recovery (PG ≥4.0 mmol/L),[4]; geometric mean,44 min
same,Proportion of participants who recovered spontaneously,[4]; reaching PG ≥4.0 mmol/L < 40 minutes after termination of the insulin infusion at nadir,~ 50%
same,Estimated mean hypoglycaemic symptom score vs placebo,"[5]; Edinburgh Hypoglycaemia Scale, target PG level 5.5 mmol/L",No difference
same,Effect on cognitive function,"[5]; Trail Making-B, Digit Symbol Substitution, Four-Choice Reaction Time tests, all PG levels",no effect
same,"Hypoglycaemia recognition, answer to ""Do you feel hypo?""",[5]; target level 5.5 mmol/L,all participants answered “no”
same,Severity of adverse events,"[6]; all events, both treatments",mild or moderate
same,"Clinical laboratory assessments (including amylase, lipase and calcitonin), physical examination or ECG",[6]; baseline to follow-up,No safety findings
same,Development of anti-semaglutide antibodies,[6]; baseline to follow-up,no participant developed anti‐semaglutide antibodies
same,Deaths or pancreatitis cases,[6]; during the trial,No deaths or pancreatitis cases
same,"Diastolic BP, mean (SD) change from baseline to end-of-treatment",[6]; [7],−2 [10] mm Hg
same,"Heart rate, mean (SD) change from baseline to end-of-treatment",[6]; [7],6 [8] beats/min
same,"Systolic BP, mean (SD) change from baseline to end-of-treatment",[6]; [7],−8 [16] mm Hg
